# KCNQ1 block: human KCNQ1 channel inhibition; P51787; CHO-K1 KCNQ1, FluxOR thallium flux fluorescence; hits give high values; B-score at 10 µM; hit rate 1.3% among 310,000; AID 2642;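 active = compounds whose thallium flux B-score, printed positive for inhibition, exceeds three library SD while starting fluorescence stays within three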;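 note: channel opened by potassium depolarization with thallium stimulus after 20 min compound exposure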
# KCNK3 inh: human KCNK3 channel inhibition, primary screen; O14649; hit rate 0.84% among 340,000; CHO-KCNK3 thallium flux, FluxOR fluorescence; hits give low values; B-score at 10 µM;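 active = B-score under library mean minus 4 SD, starting fluorescence ratio at most library mean plus 5 SD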;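 note: more negative B-score means stronger inhibition of thallium flux through KCNK3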
# Target sequence (O14649 whole entry, looked up): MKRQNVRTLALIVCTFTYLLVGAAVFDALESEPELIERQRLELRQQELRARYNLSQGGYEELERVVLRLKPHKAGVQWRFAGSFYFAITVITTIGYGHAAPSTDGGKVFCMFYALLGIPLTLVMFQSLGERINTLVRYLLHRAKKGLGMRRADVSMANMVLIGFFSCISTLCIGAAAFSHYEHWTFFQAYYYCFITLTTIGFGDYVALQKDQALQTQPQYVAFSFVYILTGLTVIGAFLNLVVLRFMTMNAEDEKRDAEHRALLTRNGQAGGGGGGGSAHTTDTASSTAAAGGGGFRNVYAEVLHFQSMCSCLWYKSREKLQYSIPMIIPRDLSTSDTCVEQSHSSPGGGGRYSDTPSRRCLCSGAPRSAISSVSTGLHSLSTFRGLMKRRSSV
# KCNK9 block: human KCNK9 channel inhibition; HEK293 KCNK9, FluxOR thallium flux fluorescence; hits give low values; B-score at 10 µM; hit rate 1.2% among 310,000;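 active = ratio B-score over 3 SD below the library mean, with starting fluorescence within 5 SD of its mean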;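 note: negative B-score means less thallium flux so channel inhibition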
# KCNQ1 act: potentiates or activates the human KCNQ1 potassium channel; P51787; CHO-K1 KCNQ1, thallium flux FluxOR fluorescence; hits give high values; B-score at 10 µM; hit rate 0.35% among 310,000;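 active = fluorescence ratio B-score, a plate-corrected score, at least three library SD, with initial intensity B-score within 5 SD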
#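 Medium – assay buffer, equal DMSO in all wells · Material – CHO-K1 cell line with stable KCNQ1 potassium channel expression · Signal – kinetic FluxOR thallium fluorescence, 10-s 1-Hz baseline, 110-s post-stimulus read · Compound – single concentration per compound, DMSO matched to controls · Schedule – 37 °C overnight plating, 90-min dark dye load, 20-min compound pretreatment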
# Kir21 inh: inhibitors of mouse Kir2.1 inward-rectifier potassium channel. hit rate 0.85% among 310,000. B-score at 10 µM. HEK293-Kir2.1, FluxOR thallium flux fluorescence; hits give low values. P35561;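 active = fluorescence ratio B-score at or below minus 3 SD of library scores, with starting-brightness B-score within 2 SD, cut at about -4.2 in these data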;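 note: channel flux triggered by added potassium and thallium sulfate stimulus; B-score of peak minus minimum fluorescence over baseline after thallium stimulus; more negative B-score means stronger Kir2.1 block with less thallium influx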
# hERG rescue: shields human hERG channel from block by proarrhythmic agents; CHO-hERG, FluxOR thallium flux, dofetilide IC70 present; Q12809; activation (rescue from dofetilide block), less the hit threshold, % at 10 µM; hit rate 0.51% among 310,000;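 active = activation above the mean of controls blocked by dofetilide plus 5 SD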;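 note: thallium influx through hERG after potassium depolarization seen as dye fluorescence rise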
# KCNK3 confirm: human KCNK3 channel inhibition, confirmation assay. hit rate 99% among 2,400. ratio percent of control, % at 10 µM. CHO-KCNK3 thallium flux, FluxOR fluorescence; 0% buffer, 100% carvedilol maximal block. shares compounds with KCNK3 inh;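 active = ratio percent of control, averaged over triplicates, above buffer control mean plus 5 SD, cut at about 64% in these data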;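 note: ratio is the fluorescence rise from min to max over baseline after thallium stimulus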
# KCNK3 uninduced: activity in cells without induced KCNK3 expression | shares compounds with KCNK3 inh | non-induced KCNK3 parental cells, FluxOR thallium flux; hits give low values | thallium flux ratio (lower = more inhibition) at 10 µM | hit rate 40% among 2,400;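 active = thallium flux ratio, averaged over three wells, more than 5 SD below the buffer control mean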;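 note: host cells are CHO cells without KCNK3 induction; ratio is peak minus trough fluorescence over baseline then normalized to buffer controls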
# Numbers without * were called inactive; i = inactive; / = no result given. The list is not random: actives were taken first. Their share in the collection is about 3.7%.
SMILES,KCNQ1 block,KCNK3 inh,KCNK9 block,KCNQ1 act,Kir21 inh,hERG rescue,KCNK3 confirm,KCNK3 uninduced
Cc1cccc(CSC2=NCCN2S(=O)(=O)c2ccc(F)cc2)c1,i,-8.9*,i,i,-1,-9,105*,i
Cc1nnc(SCC(=O)Nc2cc(C(F)(F)F)ccc2N2CCOCC2)o1,i,i,i,i,0.89,-2,/,/
COc1ccc(C(=O)OCc2cc(C)ccc2C)cc1S(=O)(=O)N1CCCC1,/,-14*,/,/,/,/,93*,i
OCC1(Cc2ccc(Cl)cc2)CCN(Cc2ccc(F)c(F)c2)CC1,i,i,i,i,-0.93,-9,/,/
COc1cc(C(Nc2ccccn2)c2ccc3ccc(C)nc3c2O)cc(OC)c1O (stereo not drawn),i,i,i,i,-0.01,-24,/,/
Cc1ccc(NC(=O)c2ccc(Cl)c(S(=O)(=O)N3CCCCCC3)c2)nc1,i,-9.7*,i,i,-0.55,-9,115*,i
O=C(CSc1nc2ccccc2c(=O)n1Cc1ccco1)c1ccc(F)cc1,i,-9.6*,i,i,0.88,-10,112*,i
COc1cccc(C(=O)NCCSCc2c(F)cccc2Cl)c1,i,i,i,i,1.6,-8,/,/
Cc1ccc(C2N(c3ccc(Cl)cc3)C(=O)N3CCCN23)cc1 (stereo not drawn),i,-9.6*,i,i,0.6,-10,90*,i
C/C(C/C(C)=C1/SC(=S)NC1=O)=C1\SC(=S)NC1=O,/,i,/,/,/,/,/,/
O=S(=O)(c1ccccc1)N1CCN(c2ccnc3cc(Cl)ccc23)CC1,i,-9.3*,i,i,-0.16,-16,98*,i
O=[N+]([O-])c1ccc(O)c(C2CCCCC2)c1,/,-11*,/,/,/,/,127*,0.14*
CCOC(=O)C1CCN(C(=O)Cn2nc(C)n3nc(-c4ccc(CC)cc4)cc3c2=O)CC1,i,i,i,i,-0.05,-5,/,/
CCCCCCCOC(=O)c1ccc(OC(=O)c2cccnc2)cc1,i,-9.4*,i,i,2,-8,136*,0.14*
O=C(NCc1ccccc1CN1CCCC1)c1ccc(Cl)c(N2CCCC2=O)c1,/,i,/,/,/,/,/,/
CCCN(C(=O)COC(=O)CSc1ccc([N+](=O)[O-])cc1)C1CCS(=O)(=O)C1 (stereo not drawn),/,i,/,/,/,/,/,/
Cc1ccc(-c2ccc(C(=O)NCc3ccccc3)o2)c2ccccc12,i,i,i,i,0.21,-10,/,/
O=C(COC(=O)/C=C/c1cc(Br)ccc1F)Nc1ccc2[nH]c(=O)[nH]c2c1,i,i,i,i,-0.69,-10,/,/
Oc1ccccc1-c1csc(-c2ccccc2)n1,i,-9.1*,-6.6*,i,1.6,-9,115*,0.14*
N#Cc1cccc(C(c2nnnn2C2CCCC2)N2CCCCCC2)c1 (stereo not drawn),i,-15*,-7.2*,i,0.71,-6,93*,i
CCOC(=O)C1=C(COC(=O)[C@@H]2CCCN2S(=O)(=O)c2ccc(C)cc2)NC(=O)NC1C (stereo partly drawn),i,i,i,i,-0.28,-17,/,/
OCCNCc1cc(Br)ccc1OCc1ccccc1,i,i,i,i,0.02,-7,/,/
COc1ccc(-c2csc(/C(C#N)=C\c3ccc(O)c([N+](=O)[O-])c3)n2)cc1OC,i,-10*,i,i,-0.01,-29,116*,0.14*
CCc1ccc(NC(=O)N(CCCN2CCOCC2)C(C)c2cc3cccc(OC)c3o2)cc1 (stereo not drawn),i,-8.8*,i,i,-0.28,-13,118*,i
Cc1onc(-c2ccccc2Cl)c1C(=O)Nc1cccc(S(=O)(=O)NC2=NCCC2)c1,i,i,i,i,-1.3,-10,/,/

# Source: PubChem
